High-throughput results as filed in PubChem BioAssay.
CAL PDZ FP-1 = inhibitors of human CAL PDZ peptide binding; Q9HD26; purified CAL PDZ, TMR-peptide fluorescence polarization, 1 h; inhibition, % at 24.9 µM; 0.92% of 300,000 active;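 active = mean inhibition of at least 30% with at least half of replicates also reaching 30%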
Cneo AK release = Cryptococcus neoformans lysis via adenylate kinase release; C. neoformans lysis, adenylate kinase release luminescence, 4 h; normalised: neutral wells 0, clomiphene wells 100; lysis activity, % at 15 µM; 0.2% of 360,000 active;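 active = mean lysis activity across replicates of at least 80%, whatever share of replicates individually reach that level; inactive = mean lysis activity below 80%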
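Signal: Adenylate kinase release luminescence | Assay system: Log-phase Cryptococcus neoformans yeast cells | Input: Cells at 5 × 10^6 per mL | Buffer or medium: Fresh YPD growth medium | Compound: Single dose | Schedule: Static 4 h at 37 °C with compound, 1 h detection | Controls: Clomiphene | Read-out: Luminescence rise reflecting yeast cell lysis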
CAL PDZ FP-2 = inhibitors of human CAL PDZ peptide binding | Q9HD26 | purified CAL PDZ, TMR-peptide fluorescence polarization, 1 h | inhibition, % at 20 µM | 0.02% of 330,000 active;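 active = highest replicate inhibition of at least 40%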
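System: purified tagged CAL PDZ domain construct (CerCALP). Schedule: 1 h incubation at room temperature before polarization reading. Medium: 25 mM sodium phosphate pH 7.4, 150 mM NaCl, TCEP, IgG, Thesit. Read-out: percent inhibition from loss of millipolarization. Measured by: FP readout, S and P plane fluorescence. Probe or stimulus: fluorescent TMR peptide probe.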
PglD inh = blocks C. jejuni PglD acetyltransferase activity; purified PglD enzyme, DTNB colorimetric CoA detection; 0.098% of 360,000 active; AID 602405; inhibition, % at 12.5 µM; in the data active = inhibition above about 16%, passing the limit was not always enough
miR-122 sensor = miR-122 inhibition in Huh7 cells; Huh7 miR-122 Renilla luciferase sensor, 48 h; neutral wells = 0, positive control = 100; activation (reporter increase), % at 12.5 µM; 0.3% of 340,000 active; AID 602342;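 active = mean replicate activation score at least 90 and every replicate individually at or above 90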;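 note: higher luciferase means less miR-122 activity so hits act as miR-122 inhibitors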
PglD confirm = confirmation of Campylobacter jejuni PglD acetyltransferase inhibitors; 320 tested, under 10 active; inhibition, % at 20 µM; Purified C. jejuni PglD, DTNB absorbance 412 nm; shares compounds with PglD inh;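 active = mean inhibition across replicates of at least 20% with every single replicate also at 20% or more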;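 note: initial rate of CoA release by acetyl transfer from AcCoA to the UDP-4-amino sugar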
Hits are given with their value; n = inactive; x = no result given. Most compounds without a hit are left out; they make up all but 1.1% or so of the library.

SMILES | CAL PDZ FP-1 | Cneo AK release | CAL PDZ FP-2 | PglD inh | miR-122 sensor | PglD confirm
CCCNC(=O)C[C@@H]1CC[C@H]2[C@@H](COc3ccc(NC(=O)Cc4cccs4)cc3C(=O)N2C)O1 | x | n | x | n | n | x
C/C=C/c1ccc([C@@H]2[C@@H](CO)N(C(=O)NCCC)[C@H]2CNC(=O)C2CCC2)cc1 | x | n | x | n | n | x
O=C(COC(=O)c1cccc(F)c1)Nc1cccc(S(=O)(=O)N2CCCCC2)c1 | x | n | x | 22.3 | n | n
O=C(Cn1cc(C(=S)N2CCOCC2)c2ccccc21)N1CCOCC1 | n | n | n | n | n | x
Cc1cccc2[nH]c(CN(C)Cc3nc(CC4CC4)no3)nc12 | n | n | n | 35.9 | x | n
Cc1ccc(CCC(=O)Nc2ccc(N(C)C)cc2)o1 | n | n | n | 82.8 | n | n
Cc1ccc(C)c(-n2c(-c3ccc(Br)cc3)csc2=NC(=O)c2ccccc2F)c1 | n | n | n | n | x | x
COc1cccc(CNc2nc3cc(-c4cccc(C(=O)NCCO)c4)sc3c(=O)n2C)c1 | x | n | x | n | n | x
CCN(CC)S(=O)(=O)c1ccc(S(=O)(=O)N2CCCC2C(=O)O)cc1 (stereo unspecified) | x | n | n | 24.5 | n | n
S=C(NCc1ccncc1)NC1CCCCC1 | n | n | n | 27.4 | n | n
CCCN1[C@@H]2c3ccc(-c4ccc(F)cc4)c(=O)n3C[C@@H]2[C@@H](CO)[C@@H]1C(=O)N[C@H](C)c1ccccc1 | x | n | x | n | n | x
COc1ccc(/C(O)=C2/C(=O)C(=O)N(CCCN3CCOCC3)C2c2ccc(Cl)cc2)cc1 (stereo unspecified) | x | n | x | 23.8 | n | n
Cc1ccccc1Cn1c(=O)n(Cc2ccco2)c(=O)c2ccccc21 | n | n | n | 42.0 | n | n
CCN(C(=O)Cn1nc(C)n2c(cc3cc(C)ccc32)c1=O)c1ccccc1 | x | n | n | n | x | x
CC(=O)Nc1ccc(SCC(=O)Nc2ccccc2-c2ccccc2)cc1 | n | n | n | 20.3 | n | n
CC(=O)Nc1nc(C)c(S(N)(=O)=O)s1 | n | n | n | 24.0 | n | n
COCCCNC(=O)c1cccc2c(-c3cccc(C(N)=O)c3)coc12 | x | n | x | 28.2 | n | n
CCC(Oc1ccccc1F)C(=O)NCCCn1ccnc1 (stereo unspecified) | x | n | n | 36.6 | n | n
CCN(CC)C(=O)CC(c1ccc(N(C)C)cc1)c1c(OC)cc(OC)c2ccc(=O)oc12 (stereo unspecified) | n | n | n | n | n | x
C[C@@H]1CN([C@@H](C)CO)C(=O)c2cc(NS(=O)(=O)c3ccc(F)cc3)ccc2O[C@@H](C)CCCCO[C@H]1CN(C)Cc1ccc2c(c1)OCO2 | x | n | x | n | n | x
Cc1ccsc1CN(C)C(=O)C1CCC(=O)N(CCc2cccc(F)c2)C1 (stereo unspecified) | n | n | n | n | n | x
COc1cccc(C2CC(c3ccc(Cl)cc3)n3nc(N)nc3N2)c1 (stereo unspecified) | n | n | n | 26.1 | n | n
O=C1NC2(CCCCCC2)C(=O)N1Cc1cccc([N+](=O)[O-])c1 | n | n | n | 20.2 | n | n
c1csc(-c2ccc3nncn3c2)c1 | x | n | x | 36.4 | n | n
CC(Sc1nnc(N)s1)C(=O)Nc1ccc(N2CCOCC2)cc1 (stereo unspecified) | n | n | n | 20.9 | n | n
SMILES | CAL PDZ FP-1 | Cneo AK release | CAL PDZ FP-2 | PglD inh | miR-122 sensor | PglD confirm
COc1ccc(C#Cc2ccc3c(c2)[C@@H]2[C@@H](CCN2S(=O)(=O)c2ccccc2C)[C@H](CO)N3C)cc1 | x | n | x | n | n | x
CCOc1ccc(-c2n[nH]c(C(=O)NN)c2C)cc1 | n | n | n | 83.3 | n | n
COc1cc(C(=O)Nc2nnc(C(F)(F)F)s2)c([N+](=O)[O-])cc1OC | n | n | n | 42.8 | n | n
COc1ccc(/C(C)=N/Nc2ccc(C(=O)O)cc2)cc1OC | x | n | n | 57.9 | n | n
COc1cccc(S(=O)(=O)Nc2ccc3c(c2)[C@@H]2C[C@@H](CC(=O)NCC(F)(F)F)O[C@@H](CO)[C@@H]2O3)c1 | x | n | x | n | n | x
CC(=O)NC1C(=O)N(CCN2CCOCC2)c2ccc(Cl)cc21 (stereo unspecified) | n | n | n | 24.5 | x | 48.5
CCc1ccccc1NC(=O)C1CCN(C(=O)c2ccc([N+](=O)[O-])cc2)CC1 | n | n | n | 45.9 | n | n
O=C(O)c1ccccc1NS(=O)(=O)c1cccc(C(F)(F)F)c1 | x | n | n | n | n | x
O=C(CCN1CCCCC1)NCC[C@@H]1CC[C@H](NC(=O)c2ccc(F)cc2)[C@H](CO)O1 | x | n | x | n | x | x
